# Reference: ChEMBL document CHEMBL3352617, “Discovery of 9-(1-phenoxyethyl)-2-morpholino-4-oxo-pyrido[1,2-a]pyrimidine-7-carboxamides as oral PI3Kβ inhibitors, useful as antiplatelet agents” (Bioorg Med Chem Lett, 2014)
# pIC50: −log10 of the molar value.
# What was measured:
# [1] = test system: Hepatocyte; assay: Intrinsic clearance in human hepatocytes at 2 uM by LCMS analysis; assay type: ADME, cell-based
# In short: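 Test compound incubated with human hepatocytes. Intrinsic clearance and half-life derived from compound disappearance.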
# [2] = Lipophilicity, log D of the compound at pH 7.4 by HPLC method; assay type: physicochemical; settings: buffer
# In short: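 LogD measured experimentally at pH 7.4 by an HPLC method.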
# [3] = Antiplatelet activity against human platelet assessed as inhibition of collagen-induced platelet rich plasma aggregation by light transmission aggregometry; assay type: functional, cell-free
# In short: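 Human platelet rich plasma stimulated with collagen. Aggregation read by light transmission aggregometry in an in-house 96-well plate format.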
# [4] = Apparent permeability across apical to basolateral side of human Caco2 cells at 10 uM at pH 6.5 by LC-tandem MS analysis; assay type: ADME, cell-based; settings: Caco-2, pH 6.5
# In short: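 Caco-2 monolayers, apical-to-basolateral transport at pH 6.5. Result given as apparent permeability (Papp).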
# [5] = biological target: Phosphatidylinositol 4,5-bisphosphate 3-kinase catalytic subunit beta isoform (Homo sapiens, UniProt P42338); assay: Inhibition of human recombinant PI3Kbeta assessed as PIP3 production by AlphaScreen assay
# [6] = biological target: Phosphatidylinositol 4,5-bisphosphate 3-kinase catalytic subunit alpha isoform (Homo sapiens, UniProt P42336); assay: Inhibition of human recombinant PI3Kalpha assessed as PIP3 production by AlphaScreen assay
# Phosphatidylinositol 4,5-bisphosphate 3-kinase catalytic subunit alpha isoform, sequence (P42336 whole entry, canonical isoform): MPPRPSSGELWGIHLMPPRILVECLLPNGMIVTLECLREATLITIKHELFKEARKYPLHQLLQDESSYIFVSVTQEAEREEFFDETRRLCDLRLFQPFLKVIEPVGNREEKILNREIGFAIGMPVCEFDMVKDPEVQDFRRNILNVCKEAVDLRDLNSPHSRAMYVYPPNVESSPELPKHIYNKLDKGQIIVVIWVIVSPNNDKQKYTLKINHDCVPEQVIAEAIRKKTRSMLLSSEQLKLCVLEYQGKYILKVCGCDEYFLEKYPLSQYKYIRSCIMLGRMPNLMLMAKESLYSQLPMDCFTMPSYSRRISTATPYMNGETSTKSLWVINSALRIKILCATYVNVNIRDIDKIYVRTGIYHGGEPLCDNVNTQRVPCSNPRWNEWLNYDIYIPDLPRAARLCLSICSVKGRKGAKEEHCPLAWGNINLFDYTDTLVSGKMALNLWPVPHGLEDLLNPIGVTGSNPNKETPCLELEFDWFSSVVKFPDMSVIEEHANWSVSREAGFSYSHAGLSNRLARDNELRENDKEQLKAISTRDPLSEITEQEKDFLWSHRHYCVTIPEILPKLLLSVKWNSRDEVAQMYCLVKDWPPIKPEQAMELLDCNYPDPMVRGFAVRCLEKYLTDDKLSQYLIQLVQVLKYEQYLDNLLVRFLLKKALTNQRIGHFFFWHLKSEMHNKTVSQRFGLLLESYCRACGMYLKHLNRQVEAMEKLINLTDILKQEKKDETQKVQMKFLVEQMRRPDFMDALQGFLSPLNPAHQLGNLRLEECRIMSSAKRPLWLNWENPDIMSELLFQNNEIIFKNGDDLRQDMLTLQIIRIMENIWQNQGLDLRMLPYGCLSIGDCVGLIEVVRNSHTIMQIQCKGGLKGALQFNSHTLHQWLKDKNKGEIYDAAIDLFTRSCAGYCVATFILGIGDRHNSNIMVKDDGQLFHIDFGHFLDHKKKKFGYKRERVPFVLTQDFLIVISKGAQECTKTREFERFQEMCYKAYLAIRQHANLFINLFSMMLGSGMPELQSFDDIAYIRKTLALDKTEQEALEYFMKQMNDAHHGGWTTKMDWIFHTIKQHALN
# Phosphatidylinositol 4,5-bisphosphate 3-kinase catalytic subunit beta isoform, sequence (P42338 whole entry, canonical isoform): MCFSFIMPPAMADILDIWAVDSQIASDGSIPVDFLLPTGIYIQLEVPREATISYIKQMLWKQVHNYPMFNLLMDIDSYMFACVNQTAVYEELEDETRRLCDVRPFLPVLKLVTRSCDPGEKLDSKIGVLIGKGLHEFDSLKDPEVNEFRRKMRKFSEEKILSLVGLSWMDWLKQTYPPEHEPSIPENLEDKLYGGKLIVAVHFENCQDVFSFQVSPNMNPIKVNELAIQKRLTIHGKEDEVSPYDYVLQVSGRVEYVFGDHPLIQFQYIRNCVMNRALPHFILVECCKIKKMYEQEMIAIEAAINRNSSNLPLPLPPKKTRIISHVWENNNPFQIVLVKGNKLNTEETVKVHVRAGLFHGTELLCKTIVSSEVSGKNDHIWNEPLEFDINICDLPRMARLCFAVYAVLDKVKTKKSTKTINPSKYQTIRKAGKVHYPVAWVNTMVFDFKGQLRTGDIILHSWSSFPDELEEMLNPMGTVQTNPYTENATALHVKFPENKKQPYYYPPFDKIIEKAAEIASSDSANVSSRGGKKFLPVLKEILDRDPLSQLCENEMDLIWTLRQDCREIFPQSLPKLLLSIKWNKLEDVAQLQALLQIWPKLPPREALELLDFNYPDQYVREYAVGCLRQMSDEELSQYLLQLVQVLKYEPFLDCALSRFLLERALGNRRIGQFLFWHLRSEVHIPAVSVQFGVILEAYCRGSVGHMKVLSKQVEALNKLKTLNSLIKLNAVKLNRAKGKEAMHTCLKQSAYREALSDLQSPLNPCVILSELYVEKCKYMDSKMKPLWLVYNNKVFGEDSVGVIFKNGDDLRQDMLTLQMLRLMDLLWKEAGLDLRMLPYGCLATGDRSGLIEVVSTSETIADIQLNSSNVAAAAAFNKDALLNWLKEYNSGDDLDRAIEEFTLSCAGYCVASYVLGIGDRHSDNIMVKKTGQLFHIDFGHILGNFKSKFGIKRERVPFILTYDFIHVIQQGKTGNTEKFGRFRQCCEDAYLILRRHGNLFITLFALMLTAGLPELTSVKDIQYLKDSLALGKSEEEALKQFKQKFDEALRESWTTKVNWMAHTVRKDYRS
Compound,Intrinsic clearance (CLint) [1],logD [2],pIC50 [3],Papp A→B at 10 µM [4],pIC50 [5],pIC50 [6]
CC(Nc1ccccc1)c1cc(C(=O)NCCN(C)C)cn2c(=O)cc(N3CCOCC3)nc12 (racemic),< 4 µL/min,1.7,–,–,–,–
CC(Nc1ccccc1)c1cc(C(=O)O)cn2c(=O)cc(N3CCOCC3)nc12 (racemic),< 4 µL/min,0.6,–,0.04 ×10⁻⁶ cm/s,–,–
Cc1cc(C(C)Nc2cccc(C(=O)O)c2)c2nc(N3CCOCC3)cc(=O)n2c1 (racemic),< 4 µL/min,0.3,–,0.9 ×10⁻⁶ cm/s,–,–
Cc1cc(C(C)Nc2ccccc2S(=O)(=O)O)c2nc(N3CCOCC3)cc(=O)n2c1 (racemic),< 4 µL/min,0.3,–,< 0.05 ×10⁻⁶ cm/s,–,–
CC(Nc1ccccc1)c1cc(C(=O)N(C)C)cn2c(=O)cc(N3CCOCC3)nc12 (racemic),4.3 µL/min,2.7,–,35.4 ×10⁻⁶ cm/s,–,–
Cc1cc([C@@H](C)Nc2ccccc2C(=O)NO)c2nc(N3CCOCC3)cc(=O)n2c1,30.2 µL/min,1.5,–,52 ×10⁻⁶ cm/s,7.08,5.54
Cc1cc(C(C)Nc2ccccc2)c2nc(N3CCOCC3)cc(=O)n2c1 (racemic),20 µL/min,–,–,66 ×10⁻⁶ cm/s,–,5.24
Cc1cc(C(C)Nc2ccccc2-c2nnn[nH]2)c2nc(N3CCOCC3)cc(=O)n2c1 (racemic),18.1 µL/min,0.8,–,0.08 ×10⁻⁶ cm/s,–,–
CC(Nc1ccccc1)c1cc(C(=O)NCCN2CCNCC2)cn2c(=O)cc(N3CCOCC3)nc12 (racemic),< 4 µL/min,1.5,–,–,–,–
Cc1cc([C@@H](C)Nc2ccccc2C(=O)NS(C)(=O)=O)c2nc(N3CCOCC3)cc(=O)n2c1,15 µL/min,0.9,–,0.11 ×10⁻⁶ cm/s,7.92,6.80
Cc1cc(C(C)Nc2cc(Cl)ccc2C(=O)O)c2nc(N3CCOCC3)cc(=O)n2c1 (racemic),11.9 µL/min,1.2,–,15 ×10⁻⁶ cm/s,–,–
CC(Nc1ccccc1)c1cc(C(=O)N2CCOCC2)cn2c(=O)cc(N3CCOCC3)nc12 (racemic),< 4 µL/min,2.7,–,26.9 ×10⁻⁶ cm/s,–,–

# The remaining lines, values ahead:
Intrinsic clearance (CLint) [1],logD [2],pIC50 [3],Papp A→B at 10 µM [4],pIC50 [5],pIC50 [6],Compound
–,3,6.15,–,–,–,Cc1ccccc1OC(C)c1cc(C(=O)N(C)CCO)cn2c(=O)cc(N3CCOCC3)nc12 (racemic)
–,2,5.82,–,–,–,CC(Oc1cccc(C#N)c1)c1cc(C(=O)N(C)CCO)cn2c(=O)cc(N3CCOCC3)nc12 (racemic)
< 4 µL/min,2,–,4.3 ×10⁻⁶ cm/s,–,–,CC(Nc1ccccc1)c1cc(C(=O)N(C)CCO)cn2c(=O)cc(N3CCOCC3)nc12 (racemic)
–,1.9,5.02,–,–,–,COc1ccccc1OC(C)c1cc(C(=O)N(C)CCO)cn2c(=O)cc(N3CCOCC3)nc12 (racemic)
–,2.3,5.72,–,–,–,COc1cccc(OC(C)c2cc(C(=O)N(C)CCO)cn3c(=O)cc(N4CCOCC4)nc23)c1 (racemic)
< 4 µL/min,0.6,–,1 ×10⁻⁶ cm/s,–,–,CC(Nc1ccccc1)c1cc(C(=O)N(C)CC(=O)O)cn2c(=O)cc(N3CCOCC3)nc12 (racemic)
–,2.3,5.68,–,–,–,CC(Oc1ccccc1F)c1cc(C(=O)N(C)CCO)cn2c(=O)cc(N3CCOCC3)nc12 (racemic)
–,3.3,6.15,–,–,–,Cc1c(F)cccc1OC(C)c1cc(C(=O)N(C)CCO)cn2c(=O)cc(N3CCOCC3)nc12 (racemic)
–,2.3,6.40,–,–,–,CC(Oc1ccccc1)c1cc(C(=O)N(C)CCO)cn2c(=O)cc(N3CCOCC3)nc12 (racemic)
–,2.8,5.30,–,–,–,Cc1cccc(OC(C)c2cc(C(=O)N(C)CCO)cn3c(=O)cc(N4CCOCC4)nc23)c1 (racemic)
–,2.9,5.60,–,–,–,Cc1cc(OC(C)c2cc(C(=O)N(C)CCO)cn3c(=O)cc(N4CCOCC4)nc23)ccc1F (racemic)
